Bioassay records: PubChem BioAssay, several laboratories
HNF4A DNA FP: change in binding of human HNF4A to DNA, primary screen, biochemical, fluorescence polarization, FITC-DNA | 0.3% of 360,000 active | 1 h | Hepatocyte nuclear factor 4-alpha (Homo sapiens), P41235 | activity change, % at 10 µM | AID 1224865, 2016; in the data active = activity change above about 30%, passing the limit was not always enough
TPT1 inhibitor: Candida albicans TPT1 enzyme inhibitors, primary screen, biochemical, fluorescence polarization | 0.81% of 300,000 active | AID 1962, 2009 | tRNA 2'-phosphotransferase TPT1 (Candida albicans SC5314) | recombinant caTPT1, FP RNA substrate dephosphorylation | inhibition, % at 5 µM;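 active = inhibition above the mean of all tested compounds plus 3 SD, set per screening campaign, cut at about 24% in these data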
CRFBP-R2 block: antagonists of CRF-BP/CRF-R2 complex, primary screen, cell-based, HEK293, calcium dye fluorescence, uHTS. 0.59% of 350,000 active. CRF-induced calcium fluorescence. AID 588475, 2011. inhibition, % at 11.8 µM;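 active = inhibition of the ligand-induced calcium signal above about 50% at the single tested concentration, limit read from the data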
Rpn11 block: Rpn11 (PSMD14) deubiquitinase inhibitors, primary screen, biochemical, fluorescence polarization, uHTS; calls only at 20 µM; human 26S proteasome, Ub4-pepOG fluorescence polarization; 20S core pre-blocked with epoxomicin; 0.59% of 360,000 active; 26S proteasome non-ATPase regulatory subunit 14 (Homo sapiens), O00487;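 active = inhibition at 20 µM, scaled to each plate's controls, above about 33%, limit read from the data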
Target sequence (O00487 whole entry, looked up): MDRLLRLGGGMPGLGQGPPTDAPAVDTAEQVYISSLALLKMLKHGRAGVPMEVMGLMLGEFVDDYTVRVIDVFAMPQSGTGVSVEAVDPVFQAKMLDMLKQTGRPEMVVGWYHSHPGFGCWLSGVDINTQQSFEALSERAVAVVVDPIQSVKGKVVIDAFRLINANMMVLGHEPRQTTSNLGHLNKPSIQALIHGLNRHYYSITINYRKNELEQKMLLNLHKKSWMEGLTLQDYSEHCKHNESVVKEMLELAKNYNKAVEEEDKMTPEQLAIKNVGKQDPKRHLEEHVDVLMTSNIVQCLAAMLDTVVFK
CSN inh: inhibitors of CSN-mediated cullin deneddylation, primary screen, biochemical, fluorescence polarization, uHTS; Purified CSN, SCF-Nedd8-OG deneddylation; inhibition, % at 12.5 µM; AID 651999, 2013; 0.38% of 360,000 active;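 active = pattern-corrected inhibition above about 35%, with an unprinted fluorescence ratio check between 0.5 and 1.5, limit read from the data, passing the limit was not always enough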
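Assay system: purified human Csn5 enzyme expressed in HEK293T cells; measure: % inhibition; also added: SCFSkp2-Nedd8OG substrate at 10 nM final; technique: fluorescence polarization; times: reaction 90 min, room temperature; medium: Tris buffer pH 7.5, NaCl, DTT, Tween-20, trehalose, ovalbumin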
CRFBP-R2 agonist: agonists of CRF-BP/CRF-R2 complex, primary screen, cell-based, HEK293, calcium dye fluorescence, uHTS | calcium dye fluorescence (FLIPR); percent of saturating CRF peptide response | activation, % at 13.2 µM | 0.46% of 350,000 active | CRF-binding protein / CRF receptor 2 complex (human);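 active = activation of at least 50%, plus an integration ratio under a set limit after plate pattern correction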
TPT1 inh confirm: Candida albicans TPT1 inhibitors, confirmation, biochemical, fluorescence polarization, triplicate; inhibition, % at 5 µM; shares compounds with TPT1 inhibitor; recombinant caTPT1, RNase T1 coupled; 74% of 2,400 active;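 active = inhibition above the primary screen limit, the mean inhibition of all tested compounds plus 3 SD, cut at about 25% in these data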
RNase T1 inh: RNase T1 inhibitors, counter-screen for TPT1 inhibitor project, biochemical, fluorescence polarization; shares compounds with TPT1 inhibitor; RNase T1 cleavage, 1536-well; inhibition, % at 5 µM; 83% of 2,400 active; AID 2153, 2009;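 active = inhibition above the solvent-only control well mean plus 3 SD, limit set per screening run, cut at about 23% in these data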;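 also: inhibitors block cleavage so intact labeled substrate keeps polarization high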
Target sequence (P00651 whole entry, looked up): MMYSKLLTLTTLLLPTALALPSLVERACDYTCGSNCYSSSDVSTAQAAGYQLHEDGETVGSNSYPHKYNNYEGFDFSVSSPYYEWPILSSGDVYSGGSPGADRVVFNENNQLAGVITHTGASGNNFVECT
Of the large screens only hits and unclear results are named; the others gave an inactive call (follow-up assays come after a bar, where shown). Sampled rows, rich in hits. Any-hit rate of the full collection: about 2.3%.

CCC(C)NC(=O)C1CCCN(S(=O)(=O)c2ccc3c(c2)CC(C)N3C(=O)C2CC2)C1 (stereo unspecified)	none
CCOC(=O)/C(=C/C=C1\Sc2ccccc2N1CC)C(C)=O	TPT1 inhibitor 174, CRFBP-R2 agonist 238 (not shown: Rpn11 block) | TPT1 inh confirm 189 | RNase T1 inh 170
CCN(C(=O)c1ccco1)c1nc(CC(=O)Nc2ccc(Cl)cc2)cs1	none
N#Cc1c(-c2ccccc2)nc(SCC(=O)Nc2ccccc2)[nH]c1=O	none
CCC(C)(C(=O)NC1CCCCC1)N(C(=O)Cc1cccs1)c1ccccc1 (stereo unspecified)	TPT1 inhibitor 67.5 | TPT1 inh confirm inactive | RNase T1 inh inactive
N#CC1=C(N)Oc2cc(N)ccc2C1c1ccccc1Cl (stereo unspecified)	none (no result: TPT1 inhibitor)
Cc1nn(CC(=O)c2ccc(Br)s2)c(C)c1[N+](=O)[O-]	TPT1 inhibitor 33 | TPT1 inh confirm 49 | RNase T1 inh 63
COc1ccc([C@H]2CC(=O)C=C(c3ccc4c5c(cccc35)CC4)C2)cc1	none (no result: TPT1 inhibitor)
Cc1cc(Br)ccc1OCCN1CC(C)OC(C)C1 (stereo unspecified)	TPT1 inhibitor 47.9 | TPT1 inh confirm inactive | RNase T1 inh inactive
CCCCn1c(O)c(N=Nc2ccccc2O)c2ccccc21	HNF4A DNA FP 83.5 (not shown: TPT1 inhibitor, Rpn11 block)
CCC(=O)N1CCN(c2ccccc2NC(=O)COc2cccc(C)c2)CC1	none
O=c1c2ccccc2cnn1Cc1n[nH]c(=S)n1-c1ccc(F)c(Cl)c1	none
COc1ccc(S(N)(=O)=O)cc1C(=O)NC1CCCc2ccccc21 (stereo unspecified)	none
COc1ccc(NC(=O)CN(c2ccc(C)cc2)S(=O)(=O)c2c(C)nn(C)c2C)cc1	none
COc1ccc(CC(=O)O/N=C(\N)c2cccc([N+](=O)[O-])c2)cc1	CRFBP-R2 block 67.1
COc1ccc(C(=O)/C=C/c2ccc(N(C)C)cc2)c(OC)c1	TPT1 inhibitor 100.9, CRFBP-R2 agonist 102.6 (not shown: Rpn11 block) | TPT1 inh confirm 103.3 | RNase T1 inh 102.2
Cc1c(-n2cc(C(=O)c3cc(Br)ccc3O)cc(C#N)c2=O)c(=O)n(-c2ccccc2)n1C	TPT1 inhibitor 36.5 | TPT1 inh confirm 24.3 | RNase T1 inh 32.3
Cc1ccc2c(c1)N(Cc1ccc([N+](=O)[O-])cc1)C=NS2(=O)=O	none
COc1ccc(N(CC(=O)Nc2cccc([N+](=O)[O-])c2C)S(C)(=O)=O)cc1OC	none
CCSc1ncc(/C=N/Nc2ccc([N+](=O)[O-])cc2)n1C	TPT1 inhibitor 56 | TPT1 inh confirm 57 | RNase T1 inh 66
O=C(O)C1Nc2c(O)cc(Cl)c([N+](=O)[O-])c2C2C=CCC12 (stereo unspecified)	TPT1 inhibitor 84.5 | TPT1 inh confirm inactive | RNase T1 inh inactive
CC(C)(C)c1csc(NC(=O)Cc2cccs2)n1	TPT1 inhibitor 99.5 | TPT1 inh confirm inactive | RNase T1 inh inactive
CCN(CC)C(=O)CSc1nc(-c2ccccc2)ccc1C#N	none
COc1ccccc1N1CCN(Cc2ccc(-c3ccccc3[N+](=O)[O-])o2)CC1	none
CCc1ccc(/C=C2\Oc3c(ccc(O)c3CN3CCN(C)CC3)C2=O)cc1	TPT1 inhibitor 26.0 | TPT1 inh confirm 27.5 | RNase T1 inh 37.6
C#CCSc1nnc(-c2c[nH]c3ccccc23)n1C	none
O=S(=O)(Nc1cccc(Oc2cnccn2)c1)c1ccc(F)cc1	none
CCc1ccc(OCCOCC(O)CN(CCO)CCO)cc1 (stereo unspecified)	none
Cc1ccc2c(c1)N(Cc1cccc(C#N)c1)C=NS2(=O)=O	CSN inh 99.7
CCC(Oc1ccccc1)C(=O)Nc1ccc(-c2nnc(-c3ccco3)o2)cc1 (stereo unspecified)	TPT1 inhibitor 71.3 | TPT1 inh confirm inactive | RNase T1 inh inactive
CC1=Nc2ccc(C)cc2/C1=C/c1c(N)n2nc(CC(=O)N3CCOCC3)sc2nc1=O	TPT1 inhibitor 35.1 | TPT1 inh confirm inactive | RNase T1 inh 36.3
